test system: not listed separately; experiment: MTT-based cell viability assay; details: human, HeLa cells
Outline: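 HeLa cells harvested in log phase, seeded at 1×10^3 per well in DMEM with 10% FBS, kept at 37 °C with 5% CO2. Test compound added 24 h after seeding from 10× stocks in DMEM; controls were DMEM alone and medium with DMSO (final 1%). At 72 h, MTT (2 mg mL−1 in PBS) added for 4 h; formazan dissolved in DMSO, A550 read. Value is the concentration reducing absorbance to 50% of control.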

Row | SMILES | CC50 at 72 h
1 | COc1ccccc1NC(=O)c1ccccc1Sc1ccccc1 [4a, N-(2-Methoxyphenyl)-2-(phenylthio)benzamide] | > 100 µM
2 | COc1ccccc1NC(=O)c1ccccc1Sc1ccc([N+](=O)[O-])cc1 [5a (RN18), N-(2-Methoxyphenyl)-2-((4-nitrophenyl)thio)benzamide] | > 100 µM
3 | COc1ccccc1C(=O)Nc1ccccc1Sc1ccc([N+](=O)[O-])cc1 [5c, N-(2-(4-Nitrophenylthio)phenyl)-2-methoxybenzamide] | > 100 µM
4 | COc1ccccc1NS(=O)(=O)c1ccccc1Sc1ccc([N+](=O)[O-])cc1 [5d, N-(2-Methoxyphenyl)-2-((4-nitrophenyl)thio)benzenesulfonamide] | > 100 µM
5 | COc1ccccc1S(=O)(=O)Nc1ccccc1Sc1ccc([N+](=O)[O-])cc1 [5e, 2-Methoxy-N-(2-(4-nitrophenylthio)phenyl)benzenesulfonamide] | > 100 µM
6 | COc1ccccc1CC(=O)Nc1ccccc1Sc1ccc([N+](=O)[O-])cc1 [5f, 2-(2-Methoxyphenyl)-N-(2-((4-nitrophenyl)thio)phenyl)acetamide] | > 100 µM
7 | O=C(Cc1ccccc1F)Nc1ccccc1Sc1ccc([N+](=O)[O-])cc1 [5g, 2-(2-Fluorophenyl)-N-(2-((4-nitrophenyl)thio)phenyl)acetamide] | > 100 µM
8 | COc1ccccc1NC(=O)c1ccccc1Sc1ccc(N)cc1 [6a, 2-((4-Aminophenyl)thio)-N-(2-methoxyphenyl)benzamide] | > 100 µM
9 | COc1ccccc1C(=O)Nc1ccccc1Sc1ccc(N)cc1 [6c, N-(2-(4-Aminophenylthio)phenyl)-2-methoxybenzamide] | 60 µM
10 | COc1ccccc1NS(=O)(=O)c1ccccc1Sc1ccc(N)cc1 [6d, 2-((4-Aminophenyl)thio)-N-(2-methoxyphenyl)benzenesulfonamide] | > 100 µM
11 | COc1ccccc1S(=O)(=O)Nc1ccccc1Sc1ccc(N)cc1 [6e, N-(2-(4-aminophenylthio)phenyl)-2-methoxybenzenesulfonamide] | 65 µM
12 | O=C(Nc1ccccc1CO)c1ccccc1Sc1ccc([N+](=O)[O-])cc1 [15e, N-(2-(Hydroxymethyl)phenyl)-2-((4-nitrophenyl)thio)benzamide] | > 100 µM
13 | O=C(Nc1cccc(CO)c1)c1ccccc1Sc1ccc([N+](=O)[O-])cc1 [15f, N-(3-(Hydroxymethyl)phenyl)-2-((4-nitrophenyl)thio)benzamide] | > 100 µM
14 | CC(C)(C)OC(=O)N1CCN(C(=O)c2ccccc2Sc2ccc([N+](=O)[O-])cc2)CC1 [15h, tert-Butyl 4-(2-((4-nitrophenyl)thio)benzoyl)piperazine-1-carboxylate] | 70 µM
15 | COc1ccccc1NC(=O)c1ccccc1Sc1ccc([N+](=O)[O-])cc1Cl [16a, 2-(2-Chloro-4-nitrophenylthio)-N-(2-methoxyphenyl)benzamide] | 50 µM
16 | O=C(Nc1ccc2c(c1)OCO2)c1ccccc1Sc1ccc([N+](=O)[O-])cc1Cl [16d, N-(Benzo[d][1,3]dioxol-5-yl)-2-((2-chloro-4-nitrophenyl)thio)benzamide] | > 100 µM
17 | COc1ccccc1NC(=O)c1ccccc1Oc1ccc([N+](=O)[O-])cc1 [18a, N-(2-Methoxyphenyl)-2-(4-nitrophenoxy)benzamide] | 15 µM
18 | O=C(Nc1ccccc1CO)c1ccccc1Oc1ccc([N+](=O)[O-])cc1 [18e, N-(2-(hydroxymethyl)phenyl)-2-(4-nitrophenoxy)benzamide] | 25 µM
19 | COc1ccccc1NC(=O)c1ccccc1Oc1ccc(N)cc1 [19a, 2-(4-Aminophenoxy)-N-(2-methoxyphenyl)benzamide] | > 100 µM
20 | COc1ccccc1NC(=O)c1ccccc1Oc1ccc2c(c1)OCO2 [23h, 2-(Benzo[d][1,3]dioxol-5-yloxy)-N-(2-methoxyphenyl)benzamide] | > 100 µM
21 | COc1ccccc1C(=O)Nc1ccccc1Oc1ccc([N+](=O)[O-])cc1 [29k, 2-Methoxy-N-(2-(4-nitrophenoxy)phenyl)benzamide] | > 100 µM
22 | COc1ccccc1C(=O)Nc1ccccc1Oc1ccc(N(C)C)cc1 [30k, N-(2-(4-(Dimethylamino)phenoxy)phenyl)-2-methoxybenzamide] | > 100 µM
23 | COc1ccc(Oc2ccccc2NC(=O)c2ccccc2OC)cc1 [31k, 2-Methoxy-N-(2-(4-methoxyphenoxy)phenyl)benzamide] | > 100 µM
24 | COc1ccccc1C(=O)Nc1ccccc1Oc1ccc(OC(C)=O)cc1 [32k, 4-(2-(2-Methoxybenzamido)phenoxy)phenyl acetate] | > 100 µM
25 | COC(=O)c1ccc(Oc2ccccc2NC(=O)c2ccccc2OC)cc1 [33k, Methyl 4-(2-(2-methoxybenzamido)phenoxy)benzoate] | > 100 µM
26 | COc1ccccc1NC(=O)c1ccccc1OCc1ccc([N+](=O)[O-])cc1 [40j, N-(2-Methoxyphenyl)-2-((4-nitrobenzyl)oxy)benzamide] | > 100 µM
27 | COc1ccccc1C(=O)Nc1ccccc1OCc1ccc([N+](=O)[O-])cc1 [40k, N-(2-(4-Nitrobenzyloxy)phenyl)-2-methoxybenzamide] | > 100 µM
28 | COc1ccccc1NC(=O)c1ccccc1OCc1cccc([N+](=O)[O-])c1 [41j, N-(2-Methoxyphenyl)-2-((3-nitrobenzyl)oxy)benzamide] | > 100 µM
29 | COc1ccc(COc2ccccc2C(=O)Nc2ccccc2OC)cc1 [43j, 2-(4-methoxybenzyloxy)-N-(2-methoxyphenyl)benzamide] | > 100 µM
30 | COC(=O)c1ccc(COc2ccccc2NC(=O)c2ccccc2OC)cc1 [45k, Methyl 4-((2-(2-methoxybenzamido)phenoxy)methyl)benzoate] | > 100 µM

test system: HIV-1 in permissive cells (MT-4); experiment: not given; details: which do not express A3G; cited from earlier work

Row | SMILES | inhibition of HIV-1 replication in permissive cells
31 | COc1ccccc1NC(=O)c1ccccc1Sc1ccc([N+](=O)[O-])cc1 [5a (RN18), N-(2-Methoxyphenyl)-2-((4-nitrophenyl)thio)benzamide] | not in permissive cells
